For eight molecules, inhibition, IC50 and solubility results are on record in ChEMBL document CHEMBL3352570, “ST7612AA1, a thioacetate-ω(γ-lactam carboxamide) derivative selected from a novel generation of oral HDAC inhibitors” (J Med Chem, 2014).

Molecules are shown by their SMILES. Calls of active or inactive are those of the source. No cut-off for these calls is given here.

Data set [1] concerns the target T1, Protein deacetylase HDAC6 (Homo sapiens) (UniProt Q9UBN7).
T1 sequence (whole entry): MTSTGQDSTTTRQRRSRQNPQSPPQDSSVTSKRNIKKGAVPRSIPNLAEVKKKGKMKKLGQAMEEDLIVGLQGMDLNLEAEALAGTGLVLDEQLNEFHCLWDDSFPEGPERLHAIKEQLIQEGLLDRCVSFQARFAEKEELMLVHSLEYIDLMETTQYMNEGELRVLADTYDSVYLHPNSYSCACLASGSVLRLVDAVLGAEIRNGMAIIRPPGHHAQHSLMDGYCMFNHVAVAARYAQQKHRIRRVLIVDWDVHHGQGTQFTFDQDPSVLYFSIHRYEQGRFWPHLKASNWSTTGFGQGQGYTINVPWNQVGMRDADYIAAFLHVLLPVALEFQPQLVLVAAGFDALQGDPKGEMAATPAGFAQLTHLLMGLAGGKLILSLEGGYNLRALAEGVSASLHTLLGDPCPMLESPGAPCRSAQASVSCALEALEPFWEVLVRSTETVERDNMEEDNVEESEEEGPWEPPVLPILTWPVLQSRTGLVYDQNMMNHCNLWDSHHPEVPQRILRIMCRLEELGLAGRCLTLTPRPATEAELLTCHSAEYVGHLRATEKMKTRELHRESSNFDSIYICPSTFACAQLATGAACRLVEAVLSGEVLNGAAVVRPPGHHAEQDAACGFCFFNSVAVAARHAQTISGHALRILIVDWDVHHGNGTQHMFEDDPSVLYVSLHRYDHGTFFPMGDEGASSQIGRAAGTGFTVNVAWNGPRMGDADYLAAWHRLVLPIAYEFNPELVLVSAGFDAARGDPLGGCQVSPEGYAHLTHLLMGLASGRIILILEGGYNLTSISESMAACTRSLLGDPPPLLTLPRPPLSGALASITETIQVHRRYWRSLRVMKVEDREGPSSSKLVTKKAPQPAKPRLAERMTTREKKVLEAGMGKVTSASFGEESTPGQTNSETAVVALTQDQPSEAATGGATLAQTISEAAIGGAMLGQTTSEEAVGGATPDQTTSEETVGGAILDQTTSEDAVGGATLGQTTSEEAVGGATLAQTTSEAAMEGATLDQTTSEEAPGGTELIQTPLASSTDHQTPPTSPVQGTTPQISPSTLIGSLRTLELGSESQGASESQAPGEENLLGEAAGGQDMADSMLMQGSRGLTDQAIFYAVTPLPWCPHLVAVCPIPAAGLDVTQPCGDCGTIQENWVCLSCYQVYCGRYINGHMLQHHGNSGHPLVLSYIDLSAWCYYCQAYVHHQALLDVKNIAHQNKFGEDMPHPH
Description: Inhibition of HDAC6 (unknown origin) using fluorogenic tetrapeptide RHKK(Ac) substrate at <50 uM by fluorescence assay. Put shortly: (§1)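 Fluorogenic assay with the tetrapeptide RHKK(Ac) substrate (p53 residues 379–382) at 50 μM.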

In data set [2] the target is T2, Histone deacetylase 1 (Homo sapiens, UniProt Q13547). Description: Inhibition of HDAC1 (unknown origin) using fluorogenic tetrapeptide RHKK(Ac) substrate by fluorescence assay.
A further data set deals with Histone deacetylase 2 (Homo sapiens, UniProt Q92769). Description: Inhibition of HDAC2 (unknown origin) using fluorogenic tetrapeptide RHKK(Ac) substrate at <50 uM by fluorescence assay. Put shortly: as §1
In data set [3] the target is T3, Histone deacetylase 8 (Homo sapiens) (UniProt Q9BY41).
T3 sequence (whole entry): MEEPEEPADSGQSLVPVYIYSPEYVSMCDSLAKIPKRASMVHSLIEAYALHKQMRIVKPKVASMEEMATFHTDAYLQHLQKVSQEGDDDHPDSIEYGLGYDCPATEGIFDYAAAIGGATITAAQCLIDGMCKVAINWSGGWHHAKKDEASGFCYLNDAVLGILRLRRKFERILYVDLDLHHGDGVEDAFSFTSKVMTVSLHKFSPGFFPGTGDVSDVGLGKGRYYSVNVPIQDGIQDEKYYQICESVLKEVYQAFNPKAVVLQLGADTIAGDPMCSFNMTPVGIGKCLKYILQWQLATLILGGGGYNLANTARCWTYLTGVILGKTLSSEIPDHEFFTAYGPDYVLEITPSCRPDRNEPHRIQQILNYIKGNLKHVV
Description: Inhibition of HDAC8 (unknown origin) using fluorogenic tetrapeptide RHK(Ac)K(Ac) substrate at <50 uM by fluorescence assay. The essentials: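 The HDAC8 assay used the diacetylated fluorogenic substrate RHK(Ac)K(Ac) at 50 μM.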

The target in a further data set is T4, Histone deacetylase 11 (Homo sapiens, UniProt Q96DB2).
T4 sequence (Q96DB2 whole entry): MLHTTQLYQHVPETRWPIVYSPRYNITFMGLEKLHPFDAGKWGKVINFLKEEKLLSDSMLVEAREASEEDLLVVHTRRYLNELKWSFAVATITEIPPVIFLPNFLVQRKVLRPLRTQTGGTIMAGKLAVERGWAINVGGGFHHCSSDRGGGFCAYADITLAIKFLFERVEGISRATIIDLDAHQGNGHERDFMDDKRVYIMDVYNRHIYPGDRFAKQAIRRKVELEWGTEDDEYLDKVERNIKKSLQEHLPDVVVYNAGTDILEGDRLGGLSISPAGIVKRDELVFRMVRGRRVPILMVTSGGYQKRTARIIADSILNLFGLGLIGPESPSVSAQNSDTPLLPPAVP
Description: Inhibition of HDAC11 (unknown origin) using fluorogenic tetrapeptide RHKK(Ac) substrate by fluorescence assay.

In data set [4] the target is T5, Polyamine deacetylase HDAC10 (Homo sapiens, UniProt Q969S8).
T5 sequence (Q969S8 whole entry): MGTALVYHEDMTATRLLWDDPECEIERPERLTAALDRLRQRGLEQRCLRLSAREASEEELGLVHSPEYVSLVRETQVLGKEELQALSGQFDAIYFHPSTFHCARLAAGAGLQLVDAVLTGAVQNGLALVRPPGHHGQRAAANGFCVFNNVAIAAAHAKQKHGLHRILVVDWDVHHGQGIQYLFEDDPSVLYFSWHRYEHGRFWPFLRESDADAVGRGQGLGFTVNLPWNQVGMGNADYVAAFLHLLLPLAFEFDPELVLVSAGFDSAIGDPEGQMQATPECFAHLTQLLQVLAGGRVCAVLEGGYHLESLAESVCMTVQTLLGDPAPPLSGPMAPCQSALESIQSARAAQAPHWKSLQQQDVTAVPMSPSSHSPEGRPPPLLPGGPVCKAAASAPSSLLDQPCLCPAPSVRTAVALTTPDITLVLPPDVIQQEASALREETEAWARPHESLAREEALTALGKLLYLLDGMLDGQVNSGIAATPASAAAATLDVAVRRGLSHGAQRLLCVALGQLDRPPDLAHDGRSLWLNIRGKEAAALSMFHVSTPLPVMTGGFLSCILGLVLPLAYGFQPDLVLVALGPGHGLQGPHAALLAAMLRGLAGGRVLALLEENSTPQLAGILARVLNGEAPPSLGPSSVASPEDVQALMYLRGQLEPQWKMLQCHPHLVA
Description: Inhibition of HDAC10 (unknown origin) using fluorogenic tetrapeptide RHKK(Ac) substrate by fluorescence assay.

Data set [5] deals with T6, Histone deacetylase 3 (Homo sapiens, UniProt O15379). Description: Inhibition of HDAC3 (unknown origin) using fluorogenic tetrapeptide RHKK(Ac) substrate by fluorescence assay.
The target of data set [6] is T7, Protein deacetylase HDAC6 (Homo sapiens, UniProt Q9UBN7).
T7 sequence (Q9UBN7 whole entry): T1 sequence (whole entry)
Description: Inhibition of HDAC6 (unknown origin) using fluorogenic tetrapeptide RHKK(Ac) substrate by fluorescence assay.

The target in another data set is T8, Histone deacetylase 8 (Homo sapiens, UniProt Q9BY41).
T8 sequence (Q9BY41 whole entry): T3 sequence (whole entry)
Description: Inhibition of HDAC8 (unknown origin) using fluorogenic tetrapeptide RHK(Ac)K(Ac) substrate by fluorescence assay.

Data set [7] addresses T2, Histone deacetylase 1. Description: Inhibition of HDAC1 (unknown origin) using fluorogenic tetrapeptide RHKK(Ac) substrate at <50 uM by fluorescence assay. The essentials:
as §1

Data set [8] concerns the target T6, Histone deacetylase 3. Description: Inhibition of HDAC3 (unknown origin) using fluorogenic tetrapeptide RHKK(Ac) substrate at <50 uM by fluorescence assay. The essentials: as §1
A short description of data set [9]: Solubility of the compound in water. It is filed as physicochemical.
The target in data set [10] is Histone deacetylase. Description: Inhibition of HDAC-mediated histone H4 deacetylation in human NCI-H460 cells after 3 hrs by Western blot analysis. It is filed as cell-based. The essentials: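 NCI-H460 cells were plated the day before and treated 3 h across a dose range. Cells were washed with DPBS containing 5 mM NaB and lysed in HNB buffer with 1% NP-40. Histones were acid-extracted from nuclei with 0.4 equiv/L H2SO4 and precipitated with acetone. Blots were probed for acetyl-H4 against total H4. Read-out was ECL and densitometry after normalization; IC50 fitted; means of at least two experiments.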

The nature of data set [11]: Cytotoxicity against human HCT116 cells after 24 hrs by SRB assay. The data set is classed as functional, cell-based. Conditions: HCT-116, 24 h. The essentials:
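HCT116 cells were cultured in McCoy's 5A with L-glutamine, 10% heat-inactivated FCS and 50 μg/mL gentamicin. After seeding at about 10% confluence and a 24 h recovery, they received drug for 24 h. Drug was washed out and cells were incubated 48 h more before SRB staining. IC50 is the 50% cell-number reduction versus vehicle, from fitted dose–response curves; means of at least two experiments.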

The target in data set [12] is Histone deacetylase. Description: Inhibition of HDAC-mediated tubulin deacetylation in human NCI-H460 cells after 3 hrs by Western blot analysis. The data set is classed as cell-based. The essentials: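 Cells (NCI-H460) were treated for 3 h with graded concentrations. The cytoplasmic fraction was collected after HNB/1% NP-40 lysis and centrifugation of nuclei at 2000g. This fraction was resolved by SDS-PAGE and probed for acetylated α-tubulin against α-tubulin and β-actin. Bands were detected by ECL and quantified by densitometry after normalization; IC50 fitted; means of at least two experiments.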

A further data set deals with NCI-H460. Description: Cytotoxicity against human NCI-H460 cells after 24 hrs by SRB assay. The data set is classed as functional, cell-based. To be noted: NCI-H460, 24 h. The essentials: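 NCI-H460 cells were grown in RPMI-1640 with L-glutamine, 10% heat-inactivated FCS and 50 μg/mL gentamicin. Cells were seeded at about 10% confluence and allowed to recover for 24 h. They were exposed to varying concentrations for 24 h, washed, then cultured a further 48 h. Surviving cells were measured by SRB. IC50 is the 50% reduction in cell number versus vehicle, from dose–response curve fitting; means of at least three experiments.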

The target in data set [13] is T9, Polyamine deacetylase HDAC10 (Homo sapiens) (UniProt Q969S8).
T9 sequence (whole entry): T5 sequence (Q969S8 whole entry)
Description: Inhibition of HDAC10 (unknown origin) using fluorogenic tetrapeptide RHKK(Ac) substrate at <50 uM by fluorescence assay. Put shortly: as §1

Chain of Histone deacetylase 2 (Q92769 whole entry): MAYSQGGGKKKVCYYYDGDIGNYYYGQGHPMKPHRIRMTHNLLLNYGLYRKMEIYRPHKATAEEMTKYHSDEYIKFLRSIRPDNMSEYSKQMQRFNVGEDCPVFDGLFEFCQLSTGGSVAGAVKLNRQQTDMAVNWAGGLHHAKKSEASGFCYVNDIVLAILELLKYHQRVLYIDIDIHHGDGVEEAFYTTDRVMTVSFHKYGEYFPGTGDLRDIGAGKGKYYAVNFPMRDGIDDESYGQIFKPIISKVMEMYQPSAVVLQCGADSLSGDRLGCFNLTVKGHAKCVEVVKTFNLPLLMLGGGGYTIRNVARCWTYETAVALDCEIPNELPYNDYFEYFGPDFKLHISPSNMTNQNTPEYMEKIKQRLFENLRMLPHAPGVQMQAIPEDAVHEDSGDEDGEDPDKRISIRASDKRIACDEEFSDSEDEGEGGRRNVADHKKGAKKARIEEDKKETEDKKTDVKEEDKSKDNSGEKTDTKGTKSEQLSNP
T2 sequence (Q13547 whole entry): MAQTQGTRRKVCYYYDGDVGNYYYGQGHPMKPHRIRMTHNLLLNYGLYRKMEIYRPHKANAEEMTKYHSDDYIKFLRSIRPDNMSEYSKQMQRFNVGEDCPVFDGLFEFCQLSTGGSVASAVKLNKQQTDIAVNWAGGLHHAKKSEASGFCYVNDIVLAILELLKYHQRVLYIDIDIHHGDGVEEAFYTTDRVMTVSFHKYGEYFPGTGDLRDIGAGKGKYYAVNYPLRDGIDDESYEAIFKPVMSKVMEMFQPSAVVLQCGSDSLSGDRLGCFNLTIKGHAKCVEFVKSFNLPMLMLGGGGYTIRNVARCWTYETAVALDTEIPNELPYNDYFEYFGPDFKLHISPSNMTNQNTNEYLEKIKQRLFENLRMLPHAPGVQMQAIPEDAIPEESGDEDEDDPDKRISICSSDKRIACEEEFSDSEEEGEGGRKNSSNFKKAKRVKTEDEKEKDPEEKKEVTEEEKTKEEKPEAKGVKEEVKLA
T6 sequence (O15379 whole entry): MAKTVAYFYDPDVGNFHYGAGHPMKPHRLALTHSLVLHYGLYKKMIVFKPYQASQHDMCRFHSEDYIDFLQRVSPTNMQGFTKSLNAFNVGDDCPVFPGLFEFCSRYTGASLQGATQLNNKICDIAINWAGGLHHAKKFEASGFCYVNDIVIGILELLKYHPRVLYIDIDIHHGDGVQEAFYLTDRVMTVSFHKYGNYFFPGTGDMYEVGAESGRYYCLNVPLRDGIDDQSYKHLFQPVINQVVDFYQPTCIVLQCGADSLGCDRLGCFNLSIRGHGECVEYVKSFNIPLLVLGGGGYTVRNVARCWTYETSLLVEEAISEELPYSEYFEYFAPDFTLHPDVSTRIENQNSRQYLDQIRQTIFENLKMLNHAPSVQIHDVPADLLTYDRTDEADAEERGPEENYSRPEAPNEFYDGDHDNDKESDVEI

Consider `O=C(CCCCCCS)N1CCc2ccccc2C1`, for which the inhibition entry (in data set [1]; on Histone deacetylase 2; in [3]) was “inactive” in each case. Moreover, the concentration for half-maximal inhibition (IC50) was 1.75 µM against Histone deacetylase 1 [2], 0.949 µM at Histone deacetylase 11, 2.93 µM in data set [4] and 35.8 µM on Histone deacetylase 3 [5].
For `CC(C)(C)OC(=O)N[C@@H](CCCCCS)C(=O)NC1CCCC1`, the half-inhibitory concentration (IC50) was determined as 1.12 µM in data set [6], 44 µM against Histone deacetylase 8, 30.7 µM at Histone deacetylase 11 and 5.21 µM in data set [4]. The inhibition result on Histone deacetylase 2, on Histone deacetylase 1 [7] and on Histone deacetylase 3 [8] was “inactive” throughout.
The molecule `CCOC(=O)SCCCCCCC(=O)Nc1ccccc1` yielded a solubility in [9] above 1000 µg/mL.
Regarding `CC(=O)SCCCCC[C@H](NC(=O)[C@@H]1CC(=O)N1)C(=O)Nc1ccccc1`, the concentration for half-maximal inhibition (IC50) came out at 0.031 µM at Histone deacetylase [10], 0.086 µM in data set [11], 0.05 µM against Histone deacetylase [12] and 0.05 µM in the data set on NCI-H460.
In data set [9], `CC(C)C(=O)SCCCCCCC(=O)Nc1ccccc1` came in with a solubility above 1000 µg/mL.
Consider `O=C1CCC[C@@H](C(=O)N[C@H](CCCCCS)C(=O)Nc2ccccc2)N1`, for which the values for the IC50 (in [6]; against Histone deacetylase 11; on Histone deacetylase 3 [5]) were 9.38 µM, 14.2 µM and 17.1 µM, respectively. The inhibition entry (at Histone deacetylase 2; in data set [3]; on Histone deacetylase 1 [7]; in data set [13]) was “inactive” in each case.
For the molecule `CC(=O)SCCCCCCC(=O)Nc1ccccc1`, in data set [9], the solubility was above 1000 µg/mL.
In the case of `CC(=O)SCCCCC[C@H](NC(=O)[C@@H]1CCCC(=O)N1)C(=O)Nc1ccccc1`, the IC50 against Histone deacetylase [10] was 0.1 µM; in data set [11], 0.13 µM; on Histone deacetylase [12], 0.1 µM; with NCI-H460, 0.1 µM.
